High-throughput results (PubChem BioAssay)
Sampled rows, rich in hits. Any-hit rate of the full collection: about 4.6%.
OX1R antag-1: blocks the human orexin 1 receptor; AID 434989; CHO/OX1R cells, Fluo-8 calcium fluorescence, orexin A; inhibition, % at 5 µM; 330,000 compounds, 0.43% hits; O43613;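 active = inhibition above its plate's threshold, mean inhibition of all tested compounds on the plate plus 3 SD, cut at about 37% in these data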;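 note: 0% = orexin A challenge wells and 100% = SB-334867-A antagonist wells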
Target sequence (O43613 whole entry, looked up): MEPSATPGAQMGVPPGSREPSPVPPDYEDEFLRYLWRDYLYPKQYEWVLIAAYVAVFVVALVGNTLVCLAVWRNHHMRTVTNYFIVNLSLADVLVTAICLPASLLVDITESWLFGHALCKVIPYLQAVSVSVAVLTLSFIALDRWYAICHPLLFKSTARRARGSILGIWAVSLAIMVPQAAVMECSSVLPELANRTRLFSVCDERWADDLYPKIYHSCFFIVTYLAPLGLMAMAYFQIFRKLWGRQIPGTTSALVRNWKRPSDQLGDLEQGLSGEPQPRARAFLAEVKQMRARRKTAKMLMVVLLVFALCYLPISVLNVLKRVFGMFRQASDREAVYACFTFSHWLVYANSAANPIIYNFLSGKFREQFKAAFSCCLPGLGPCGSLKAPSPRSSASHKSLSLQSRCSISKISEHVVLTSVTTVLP
OX1R antag-2: blocks the human orexin 1 receptor; inhibition, % at 6.6 µM; AID 485270; 330,000 compounds, 1.8% hits; O43613; OX1R-expressing cells, FRET antagonist read-out; in the data active = inhibition mostly above about 38%, no sharp cut-off; inactive = mostly below about 40%;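 note: 0% = agonist challenge alone and 100% = reference antagonist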
TAAR1 agonist: agonists of human TAAR1 | Q96RJ0 | CHO RD-HGA16 TAAR1, Fluo-8 calcium fluorescence; vehicle wells 0%, saturating PEA agonist 100% | activation, % at 3 µM | 360,000 compounds, 0.99% hits;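 active = activation above the mean activation of all test compounds in the run plus 3 SD, cut at about 38% in these data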
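System: CHO-derived RD-HGA16 cells with stable Gα16 and human TAAR1. Times: 17-24 h plating, Fluo-8 75 min 37 °C, 30 min RT. Measured by: calcium-sensitive Fluo-8 signal, excitation 470-495, emission 515-575 nm. Read-out basis: % activation relative to PEA EC100 response. Control set: DMSO and PEA EC100. Repeats: no replicates (n 1).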
GPR7 antagonist: human neuropeptides B/W receptor 1 antagonism; GPR7-expressing cells, fluorescence antagonist assay; P48145; 290,000 compounds, 1.1% hits; AID 1861; inhibition, % at 4.4 µM; in the data active = inhibition above about 16%, passing the limit was not always enough;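 note: cells stimulated with the agonist NPW; 0% = agonist with vehicle and 100% = vehicle without agonist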
Target sequence (P48145 whole entry, looked up): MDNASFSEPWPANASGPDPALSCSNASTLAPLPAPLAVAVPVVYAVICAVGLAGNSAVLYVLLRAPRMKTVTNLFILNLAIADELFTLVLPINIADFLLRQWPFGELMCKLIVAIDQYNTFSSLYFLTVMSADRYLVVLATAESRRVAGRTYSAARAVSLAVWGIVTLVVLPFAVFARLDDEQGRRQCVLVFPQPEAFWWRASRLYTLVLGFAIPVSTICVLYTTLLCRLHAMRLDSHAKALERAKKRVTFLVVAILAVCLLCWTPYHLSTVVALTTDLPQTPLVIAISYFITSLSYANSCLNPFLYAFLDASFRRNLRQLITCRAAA
TAAR1 antagonist: antagonists of human TAAR1 | Q96RJ0 | CHO RD-HGA16 TAAR1, Fluo-8 calcium fluorescence, antagonist | inhibition, % at 3 µM | 360,000 compounds, 1.5% hits | AID 624466;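 active = inhibition above a per-plate cutoff, the mean inhibition of test compounds on that plate plus 3 SD, cut at about 49% in these data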;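 note: 0% = DMSO plus EC80 beta-PEA response and 100% = DMSO alone without agonist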
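Material: RD-HGA16 CHO cells with stable hTAAR1 and Gα16; Dosing: single nominal final test compound concentration of 3 µM; Schedule: seeding 17-24 h prior, 75-min 37 °C, 30-min RT dye loading; Detection: kinetic Fluo-8 calcium fluorescence measurement; Measure: % inhibition from peak post-agonist over basal fluorescence ratio; Benchmarks: vehicle and agonist controls.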
CHO parental Ca: counter-screen: ATP calcium response change in parental CHO cells | inhibition, % at 5.6 µM | 330,000 compounds, 0.63% hits | parental CHO-K1, ATP-induced calcium, Fluo-8 fluorescence | AID 463079;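 active = inhibition above that plate's mean sample inhibition plus 3 SD, cut at about 26% in these data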;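 note: 0% = ATP-challenged DMSO wells and 100% = DMSO wells without ATP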
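Test system: untransfected parental CHO cell line; also added: ATP stimulus; dosing: 5.6 µM, single dose; signal: calcium-sensitive Fluo-8 fluorescence; measure: percent inhibition of ATP-evoked calcium rise, normalized to controls; benchmarks: low control ATP plus DMSO, high control DMSO only; replication: one well per compound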
nonsel antag count: nonselective antagonist in TAAR1 antagonist counter-screen; AID 651780; shares compounds with TAAR1 antagonist; 2,400 compounds, 77% hits; counterscreen cell line, calcium fluorescence, antagonist mode; inhibition, % at 3 µM; in the data active = inhibition above about 22%;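 note: CHO-Ga16 host cells stimulated with ATP at an EC80 level; 0% = agonist EC80 plus vehicle and 100% = vehicle without agonist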
TAAR1 ant conf: confirmation of human TAAR1 antagonists; inhibition, % at 3 µM; TAAR1-expressing cells, fluorescence antagonist read-out; shares compounds with TAAR1 antagonist; AID 651785; 2,400 compounds, 40% hits; in the data active = inhibition above about 49%;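 note: CHO-Ga16 host cells challenged with agonist PEA near its EC80; 0% = agonist at EC80 plus vehicle and 100% = vehicle with no agonist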
Ga16 nonsel ag: counter-screen for TAAR1 antagonists: nonselective Ga16 agonists | AID 651953 | Ga16-expressing cells, calcium fluorescence, agonist counterscreen | 2,400 compounds, 18% hits | activation, % at 3 µM | shares compounds with TAAR1 antagonist; in the data active = activation above about 12%;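 note: 0% = vehicle wells and 100% = saturating stimulus response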
TAAR1 ag counter: counter-screen for human TAAR1 antagonists: TAAR1 agonists | activation, % at 3 µM | shares compounds with TAAR1 antagonist | hTAAR1 cell line, fluorescence activation, agonist mode | 2,400 compounds, 2% hits | AID 651955; in the data active = activation above about 37%;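 note: CHO cells stably expressing TAAR1 with calcium dye readout; 0% = DMSO vehicle and 100% = full agonist response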
Active calls of the source: *; nt = no result given.

SMILES	OX1R antag-1	OX1R antag-2	TAAR1 agonist	GPR7 antagonist	TAAR1 antagonist	CHO parental Ca	nonsel antag count	TAAR1 ant conf	Ga16 nonsel ag	TAAR1 ag counter
Cc1cc(NC(=O)COC(=O)CCNS(=O)(=O)c2cccc(C(F)(F)F)c2)no1	-18	9	5	0	4	-20	nt	nt	nt	nt
COc1cc(OC)c(OC)cc1CNC(=O)c1cccc(S(=O)(=O)N2CCc3ccccc3C2)c1	nt	nt	12	nt	68*	nt	47*	57*	14*	8
O=C(Nc1ccc(NC(=S)NC(=O)c2ccccc2F)cc1)c1cccs1	-30	32	11	-3	52*	0	20	28	9	10
COc1ccc(Cl)cc1NC(=O)CN(C)C(=O)c1cc(-c2ccncc2)nc2ccccc12	-4	25	19	nt	74*	-4	42*	53*	15*	14
Cc1nn(S(=O)(=O)c2cccs2)c(C)c1Sc1ccccc1	nt	nt	nt	-6	nt	nt	nt	nt	nt	nt
COc1cc(-c2cc(C(=O)Nc3nc4ccccc4s3)c3ccccc3n2)cc(OC)c1OC	-23	5	8	-6	58*	-11	37*	39	6	7
COc1ccc([C@H]2C[C@@H](O)[C@H](n3cc(C4CC4)nn3)CN2CC2CCCCC2)cc1	nt	nt	-1	nt	-23	nt	nt	nt	nt	nt
COc1ccccc1-c1cc(C(=O)N2CCN(S(=O)(=O)c3ccc(C)cc3)CC2)[nH]n1	-16	8	11	-12	74*	-9	31*	44	9	7
Cc1coc(NC(=O)CSc2nc(-c3ccc(Cl)cc3)cc(C(F)(F)F)c2C#N)n1	-20	8	nt	-9	nt	-12	8	nt	1	nt
O=C(O)c1ccc(/C=C2\SC(=S)N(NC(=O)c3ccccc3[N+](=O)[O-])C2=O)cc1	nt	nt	0	-1	-18	nt	nt	nt	nt	nt
Cc1cccc(C(=O)OC(C)C(=O)Nc2ccc(S(=O)(=O)N3CCCC3)cc2)c1O (stereo not given)	1	-1	15	nt	68*	-6	36*	55*	12*	18
COc1ccc(/C=N/NC(=O)c2ccc(COc3cccc4cccnc34)cc2)cc1OC	-27	50	10	-11	54*	-23	27*	44	6	3
CCCCNc1c(-c2ccc(OC)c(SC3CCCCC3)c2)nc2cc(C)ccn12	-18	25	9	nt	84*	10	40*	49*	4	10
COc1cc(-c2cc(C(=O)Nc3ccc(O)cc3)c3ccccc3n2)cc(OC)c1OC	-16	16	13	-8	58*	4	27*	46	8	11
CCC(=O)N(CCC(c1ccc(C)cc1)c1ccco1)Cc1ccco1 (stereo not given)	-20	18	-1	13	-23	-26	nt	nt	nt	nt
CCOc1ccc(C(CC(=O)O)NC(=O)c2ccco2)cc1OC (stereo not given)	-29	-6	3	-4	-3	4	nt	nt	nt	nt
CCn1cnc2sc(C(=O)N(Cc3ccc(N(C)C)cc3)Cc3ccco3)c(C)c2c1=O	-12	24	24	-9	54*	-21	23*	38	7	14
O=C(CSc1ncnc2c1nnn2-c1ccc(F)cc1)NCc1ccco1	-4	18	37	-4	64*	-6	14	9	5	-2
COC(=O)CSc1ncnc2scc(-c3ccccc3)c12	-9	16	-2	3	-14	-16	nt	nt	nt	nt
CCc1ccc(N/C(SCc2cccc(F)c2)=C(/C#N)C(=O)NCc2ccco2)cc1	-18	8	11	-11	50*	-7	0	15	2	4
CC(C)[C@H](NC(=O)c1ccccc1)C(=O)OCC(=O)/C=C1/N(C)c2ccccc2C1(C)C	-11	21	11	13	71*	7	41*	55*	9	4
COc1ccc(NS(=O)(=O)c2cc(NC(=O)c3cc(=O)c4ccccc4o3)ccc2OC)cc1	9	26	17	-11	64*	-3	27*	53*	8	5
COc1cc(NC(=O)c2cc3ccccc3o2)c(OC)cc1Cl	-13	-5	10	-12	55*	-23	17	54*	0	1
CCc1cc2c3c(c1)C1(C(=O)N3C(C)(C)C=C2C)C(C#N)=C(N)Oc2[nH]c(=O)[nH]c(=O)c21 (stereo not given)	-9	14	7	14	12	-15	nt	nt	nt	nt
Cc1c(N=C2N=C(NC(=O)c3cccs3)c3ccccc32)c(=O)n(-c2ccccc2)n1C	-15	20	18	-17	59*	-3	42*	49*	18*	13
SMILES	OX1R antag-1	OX1R antag-2	TAAR1 agonist	GPR7 antagonist	TAAR1 antagonist	CHO parental Ca	nonsel antag count	TAAR1 ant conf	Ga16 nonsel ag	TAAR1 ag counter
COC(=O)Nc1nc2c(C)cccc2s1	-17	10	5	-12	-10	-9	nt	nt	nt	nt
COc1ccc(C(C)=O)cc1COC(=O)[C@H](Cc1ccccc1)NC(=O)c1ccco1	-20	17	8	nt	56*	-15	22*	44	10	13
CCOC(CC(=O)NNC(=O)c1c(-c2c(Cl)cccc2Cl)noc1C)OCC	-13	11	5	4	-3	-10	nt	nt	nt	nt
CCN1CCN(C(CNS(=O)(=O)c2ccccc2)c2ccccc2)CC1 (stereo not given)	-10	-5	1	2	0	-18	nt	nt	nt	nt
CCOC(=O)N1CCN(C(=O)CNC(=O)c2ccc(Br)cc2)CC1	-16	21	0	10	-15	7	nt	nt	nt	nt
CC1=CC(C)[C@H](/C=N/n2c(=O)[nH]c3c([nH]c4ccc(Br)cc43)c2=O)C(C)C1 (stereo not given in full)	-13	8	2	-13	11	-2	nt	nt	nt	nt
O=C(Nc1cccc(Cl)c1)c1cccnn1	9	12	1	-13	-15	4	nt	nt	nt	nt
O=C(Cc1ccc(Cl)cc1)Nc1cccc(-c2nnc(-c3ccco3)o2)c1	-18	16	18	1	62*	-3	27*	40	11	11
CCc1cc2c(SCC(=O)C(C#N)=C3N(C)c4ccccc4N3C)ncnc2s1	-31	18	-1	-13	-3	-12	nt	nt	nt	nt
